Active and inactive are the calls of the source. No cut-off for these calls is given here.
What was measured:
[1] = molecular target: Tyrosine-protein kinase ZAP-70 (Homo sapiens) (UniProt P43403); test: Inhibition of ZAP70 assessed as residual activity at 1 uM relative to control
How it was run: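 Radioactivity-based enzymatic kinase assays run across a 124-kinase profiling panel (Dundee), reporting the remaining kinase activity relative to a control.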

[2] = molecular target: Tyrosine-protein kinase CSK (Homo sapiens) (UniProt P41240); test: Inhibition of CSK assessed as residual activity at 10 uM relative to control
[3] = molecular target: Death-associated protein kinase 1 (Homo sapiens) (UniProt P53355); test: Inhibition of DAPK1 assessed as residual activity at 10 uM relative to control
[4] = molecular target: Dual specificity tyrosine-phosphorylation-regulated kinase 2 (Homo sapiens) (UniProt Q92630); test: Inhibition of DYRK2 assessed as residual activity at 10 uM relative to control
[5] = molecular target: Mitogen-activated protein kinase 15 (Homo sapiens) (UniProt Q8TD08); test: Inhibition of ERK8 assessed as residual activity at 10 uM relative to control
[6] = molecular target: Insulin receptor-related protein (Homo sapiens) (UniProt P14616); test: Inhibition of IRR assessed as residual activity at 10 uM relative to control
[7] = molecular target: Serine/threonine-protein kinase STK11 (Homo sapiens) (UniProt Q15831); test: Inhibition of LKB1 assessed as residual activity at 10 uM relative to control
[8] = molecular target: Mitogen-activated protein kinase kinase kinase 1 (Homo sapiens) (UniProt Q13233); test: Inhibition of MEKK1 assessed as residual activity at 10 uM relative to control
[9] = molecular target: Serine/threonine-protein kinase 26 (Homo sapiens) (UniProt Q9P289); test: Inhibition of MST4 assessed as residual activity at 10 uM relative to control
[10] = molecular target: Serine/threonine-protein kinase PAK 4 (Homo sapiens) (UniProt O96013); test: Inhibition of PAK4 assessed as residual activity at 10 uM relative to control
[11] = molecular target: Serine/threonine-protein kinase pim-2 (Homo sapiens) (UniProt Q9P1W9); test: Inhibition of PIM2 assessed as residual activity at 10 uM relative to control
[12] = molecular target: RAC-alpha serine/threonine-protein kinase (Homo sapiens) (UniProt P31749); test: Inhibition of PKBalpha assessed as residual activity at 10 uM relative to control
[13] = molecular target: T1, Leucine-rich repeat serine/threonine-protein kinase 2 (Homo sapiens, UniProt Q5S007); test: Inhibition of wild-type LRRK2 phosphorylation at Ser910 expressed in HEK293 cells after 90 mins by immunoblot analysis; format: cell-based
How it was run: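 HEK293 cells stably expressing wild-type GFP-LRRK2 exposed to DMSO or increasing inhibitor concentrations for 90 min. Lysates immunoblotted for LRRK2 phosphorylated at Ser910 and Ser935 and for total LRRK2.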

[14] = molecular target: T1, Leucine-rich repeat serine/threonine-protein kinase 2; test: Inhibition of wild type LRRK2 phosphorylation at Ser910 in human lymphoblastoid cells at 0.03 to 3 uM after 90 mins by Western blot analysis; format: cell-based
[15] = molecular target: Leucine-rich repeat serine/threonine-protein kinase 2 (Mus musculus) (UniProt Q5S006); test: Inhibition of wild type LRRK2 phosphorylation at Ser910 in mouse 3T3 cells after 90 mins by Western blot analysis; format: cell-based
How it was run: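 Mouse Swiss 3T3 cells treated with DMSO or increasing inhibitor concentrations for 90 min. Endogenous LRRK2 in lysates immunoblotted with purified phospho-specific antibodies to Ser910 and Ser935 and with a total LRRK2 antibody. Blots done in duplicate, representative of at least two independent experiments.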

[16] = test system: Brain; test: AUClast in Swiss albino mouse brain at 10 mg/kg, po; format: ADME, organism-based; set-up: time 0 - last, dose 10 mg/kg, route oral; conditions: in vivo
How it was run: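 Male Swiss Albino mice were given a single dose, either intravenous at 1 mg/kg or oral at 10 mg/kg. AUClast was measured in plasma and in brain. Half-life, plasma clearance, volume of distribution and oral bioavailability were derived from the plasma data.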

[17] = molecular target: Serine/threonine-protein kinase N2 (Homo sapiens) (UniProt Q16513); test: Inhibition of PRK2 assessed as residual activity at 10 uM relative to control
[18] = molecular target: Ribosomal protein S6 kinase beta-1 (Homo sapiens) (UniProt P23443); test: Inhibition of S6K1 assessed as residual activity at 10 uM relative to control
[19] = Inhibition of CK1 assessed as residual activity at 1 uM relative to control
How it was run: (§1)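 Standard radioactivity-based enzymatic assays were run across a 124-kinase panel (Dundee profiling), with compound at 1 µM. Kinase activity was expressed relative to control.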

[20] = molecular target: Dual specificity tyrosine-phosphorylation-regulated kinase 2 (Homo sapiens) (UniProt Q92630); test: Inhibition of DYRK2 assessed as residual activity at 1 uM relative to control; how it was run: as §1
[21] = Volume of distribution at steady state in Swiss albino mouse at 1 mg/kg, iv; format: ADME, organism-based; set-up: dose 1 mg/kg, route intravenous; conditions: in vivo, read-out: Vdss
How it was run: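 Male Swiss Albino mice given a single intravenous dose of 1 mg/kg (oral arm 10 mg/kg). Plasma and brain exposure measured, and steady-state volume of distribution derived from the plasma profile.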

[22] = test system: Mus musculus; test: Inhibition of LRRK2 phosphorylation at Ser910 in C57BL/6 mouse kidney at 10 mg/kg, po administered for 8 hrs followed by 2 hrs dosing; format: functional, organism-based; set-up: dose 10 mg/kg
How it was run: (§2)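 Mice were dosed by oral gavage at 10 or 50 mg/kg. Brain, spleen and kidney were collected. Endogenous LRRK2 was resolved by SDS–PAGE and blotted with phospho-specific antibodies to Ser910 and Ser935 and with an antibody to total LRRK2.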

[23] = test system: Mus musculus; test: Inhibition of LRRK2 phosphorylation at Ser935 in C57BL/6 mouse kidney at 10 mg/kg, po administered for 8 hrs followed by 2 hrs dosing; format: functional, organism-based; set-up: dose 10 mg/kg; how it was run: as §2
[24] = molecular target: Tyrosine-protein kinase BTK (Homo sapiens) (UniProt Q06187); test: Inhibition of BTK assessed as residual activity at 10 uM relative to control
[25] = molecular target: Calcium/calmodulin-dependent protein kinase kinase 2 (Homo sapiens) (UniProt Q96RR4); test: Inhibition of CAMKKb assessed as residual activity at 10 uM relative to control
[26] = molecular target: Cyclin-dependent kinase 2/cyclin A (Homo sapiens) (UniProt P24941+P20248+P78396); test: Inhibition of CDK2-Cyclin A assessed as residual activity at 10 uM relative to control; format: protein-complex assay
[27] = molecular target: Dual specificity mitogen-activated protein kinase kinase 6 (Homo sapiens) (UniProt P52564); test: Inhibition of MKK6 assessed as residual activity at 1 uM relative to control
[28] = molecular target: Serine/threonine-protein kinase 26 (Homo sapiens) (UniProt Q9P289); test: Inhibition of MST4 assessed as residual activity at 1 uM relative to control
[29] = molecular target: Serine/threonine-protein kinase PAK 4 (Homo sapiens) (UniProt O96013); test: Inhibition of PAK4 assessed as residual activity at 1 uM relative to control
[30] = molecular target: Protein kinase C alpha type (Homo sapiens) (UniProt P17252); test: Inhibition of PKCalpha assessed as residual activity at 1 uM relative to control
[31] = Inhibition of CK1 assessed as residual activity at 1 uM relative to control
[32] = molecular target: Serine/threonine-protein kinase Sgk1 (Homo sapiens) (UniProt O00141); test: Inhibition of SGK1 assessed as residual activity at 1 uM relative to control
Chain of Serine/threonine-protein kinase Sgk1 (Homo sapiens) (O00141 whole entry): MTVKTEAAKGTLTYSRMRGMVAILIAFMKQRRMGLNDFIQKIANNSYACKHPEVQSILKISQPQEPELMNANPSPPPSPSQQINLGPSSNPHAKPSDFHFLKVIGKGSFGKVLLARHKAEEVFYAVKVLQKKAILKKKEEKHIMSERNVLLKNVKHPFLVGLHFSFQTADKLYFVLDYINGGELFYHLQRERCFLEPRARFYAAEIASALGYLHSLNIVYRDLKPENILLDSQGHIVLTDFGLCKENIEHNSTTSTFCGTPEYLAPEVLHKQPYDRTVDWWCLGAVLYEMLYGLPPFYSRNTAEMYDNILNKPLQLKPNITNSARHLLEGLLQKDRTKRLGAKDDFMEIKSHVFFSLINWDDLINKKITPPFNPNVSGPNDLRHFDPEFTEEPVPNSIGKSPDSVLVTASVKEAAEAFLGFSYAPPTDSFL

Chain of Dual specificity tyrosine-phosphorylation-regulated kinase 2 (Homo sapiens) (Q92630 whole entry): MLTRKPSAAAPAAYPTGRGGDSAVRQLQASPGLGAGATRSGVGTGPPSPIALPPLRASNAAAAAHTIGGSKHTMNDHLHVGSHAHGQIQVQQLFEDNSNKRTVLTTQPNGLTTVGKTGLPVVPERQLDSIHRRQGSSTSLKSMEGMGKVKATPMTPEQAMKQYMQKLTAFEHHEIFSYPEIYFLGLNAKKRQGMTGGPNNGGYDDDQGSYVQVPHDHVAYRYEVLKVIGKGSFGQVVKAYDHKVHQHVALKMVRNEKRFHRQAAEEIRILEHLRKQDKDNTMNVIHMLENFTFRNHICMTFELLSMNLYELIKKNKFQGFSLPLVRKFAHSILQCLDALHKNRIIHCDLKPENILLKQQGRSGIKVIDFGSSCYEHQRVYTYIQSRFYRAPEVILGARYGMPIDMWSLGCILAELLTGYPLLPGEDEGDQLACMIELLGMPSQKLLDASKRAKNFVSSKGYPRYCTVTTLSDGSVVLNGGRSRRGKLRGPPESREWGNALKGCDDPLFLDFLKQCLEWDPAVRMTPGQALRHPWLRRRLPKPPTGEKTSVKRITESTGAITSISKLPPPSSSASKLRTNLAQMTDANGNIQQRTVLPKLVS
Chain of Serine/threonine-protein kinase PAK 4 (Homo sapiens) (O96013 whole entry, looked up): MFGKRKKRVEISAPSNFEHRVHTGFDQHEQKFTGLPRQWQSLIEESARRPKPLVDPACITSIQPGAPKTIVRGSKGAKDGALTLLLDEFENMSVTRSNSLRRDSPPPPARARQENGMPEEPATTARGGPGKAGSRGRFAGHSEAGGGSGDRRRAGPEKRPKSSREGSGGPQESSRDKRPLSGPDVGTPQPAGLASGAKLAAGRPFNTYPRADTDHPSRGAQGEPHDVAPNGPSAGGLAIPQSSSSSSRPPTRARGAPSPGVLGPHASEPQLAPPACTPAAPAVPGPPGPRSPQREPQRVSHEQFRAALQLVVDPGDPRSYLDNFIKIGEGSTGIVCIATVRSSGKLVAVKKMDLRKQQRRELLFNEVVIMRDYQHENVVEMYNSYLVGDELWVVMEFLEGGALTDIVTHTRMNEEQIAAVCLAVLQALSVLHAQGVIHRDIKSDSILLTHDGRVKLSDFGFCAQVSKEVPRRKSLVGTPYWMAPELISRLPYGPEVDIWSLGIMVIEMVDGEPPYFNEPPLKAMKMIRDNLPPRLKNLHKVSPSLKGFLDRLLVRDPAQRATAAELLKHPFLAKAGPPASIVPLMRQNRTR
Chain of Serine/threonine-protein kinase 26 (Homo sapiens) (Q9P289 2-416 limits assumed): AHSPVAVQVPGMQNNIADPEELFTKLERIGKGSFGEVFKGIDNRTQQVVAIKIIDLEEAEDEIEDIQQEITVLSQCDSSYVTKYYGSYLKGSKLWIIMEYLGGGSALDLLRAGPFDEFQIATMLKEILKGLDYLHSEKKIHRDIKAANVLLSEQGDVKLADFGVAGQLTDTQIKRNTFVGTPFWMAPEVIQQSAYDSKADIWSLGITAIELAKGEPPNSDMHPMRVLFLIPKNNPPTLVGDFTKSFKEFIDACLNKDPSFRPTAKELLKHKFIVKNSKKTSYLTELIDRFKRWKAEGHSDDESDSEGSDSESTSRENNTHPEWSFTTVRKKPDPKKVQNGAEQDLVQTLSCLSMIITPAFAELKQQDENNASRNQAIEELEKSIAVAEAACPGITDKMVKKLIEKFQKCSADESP
T1 sequence (Q5S007 whole entry): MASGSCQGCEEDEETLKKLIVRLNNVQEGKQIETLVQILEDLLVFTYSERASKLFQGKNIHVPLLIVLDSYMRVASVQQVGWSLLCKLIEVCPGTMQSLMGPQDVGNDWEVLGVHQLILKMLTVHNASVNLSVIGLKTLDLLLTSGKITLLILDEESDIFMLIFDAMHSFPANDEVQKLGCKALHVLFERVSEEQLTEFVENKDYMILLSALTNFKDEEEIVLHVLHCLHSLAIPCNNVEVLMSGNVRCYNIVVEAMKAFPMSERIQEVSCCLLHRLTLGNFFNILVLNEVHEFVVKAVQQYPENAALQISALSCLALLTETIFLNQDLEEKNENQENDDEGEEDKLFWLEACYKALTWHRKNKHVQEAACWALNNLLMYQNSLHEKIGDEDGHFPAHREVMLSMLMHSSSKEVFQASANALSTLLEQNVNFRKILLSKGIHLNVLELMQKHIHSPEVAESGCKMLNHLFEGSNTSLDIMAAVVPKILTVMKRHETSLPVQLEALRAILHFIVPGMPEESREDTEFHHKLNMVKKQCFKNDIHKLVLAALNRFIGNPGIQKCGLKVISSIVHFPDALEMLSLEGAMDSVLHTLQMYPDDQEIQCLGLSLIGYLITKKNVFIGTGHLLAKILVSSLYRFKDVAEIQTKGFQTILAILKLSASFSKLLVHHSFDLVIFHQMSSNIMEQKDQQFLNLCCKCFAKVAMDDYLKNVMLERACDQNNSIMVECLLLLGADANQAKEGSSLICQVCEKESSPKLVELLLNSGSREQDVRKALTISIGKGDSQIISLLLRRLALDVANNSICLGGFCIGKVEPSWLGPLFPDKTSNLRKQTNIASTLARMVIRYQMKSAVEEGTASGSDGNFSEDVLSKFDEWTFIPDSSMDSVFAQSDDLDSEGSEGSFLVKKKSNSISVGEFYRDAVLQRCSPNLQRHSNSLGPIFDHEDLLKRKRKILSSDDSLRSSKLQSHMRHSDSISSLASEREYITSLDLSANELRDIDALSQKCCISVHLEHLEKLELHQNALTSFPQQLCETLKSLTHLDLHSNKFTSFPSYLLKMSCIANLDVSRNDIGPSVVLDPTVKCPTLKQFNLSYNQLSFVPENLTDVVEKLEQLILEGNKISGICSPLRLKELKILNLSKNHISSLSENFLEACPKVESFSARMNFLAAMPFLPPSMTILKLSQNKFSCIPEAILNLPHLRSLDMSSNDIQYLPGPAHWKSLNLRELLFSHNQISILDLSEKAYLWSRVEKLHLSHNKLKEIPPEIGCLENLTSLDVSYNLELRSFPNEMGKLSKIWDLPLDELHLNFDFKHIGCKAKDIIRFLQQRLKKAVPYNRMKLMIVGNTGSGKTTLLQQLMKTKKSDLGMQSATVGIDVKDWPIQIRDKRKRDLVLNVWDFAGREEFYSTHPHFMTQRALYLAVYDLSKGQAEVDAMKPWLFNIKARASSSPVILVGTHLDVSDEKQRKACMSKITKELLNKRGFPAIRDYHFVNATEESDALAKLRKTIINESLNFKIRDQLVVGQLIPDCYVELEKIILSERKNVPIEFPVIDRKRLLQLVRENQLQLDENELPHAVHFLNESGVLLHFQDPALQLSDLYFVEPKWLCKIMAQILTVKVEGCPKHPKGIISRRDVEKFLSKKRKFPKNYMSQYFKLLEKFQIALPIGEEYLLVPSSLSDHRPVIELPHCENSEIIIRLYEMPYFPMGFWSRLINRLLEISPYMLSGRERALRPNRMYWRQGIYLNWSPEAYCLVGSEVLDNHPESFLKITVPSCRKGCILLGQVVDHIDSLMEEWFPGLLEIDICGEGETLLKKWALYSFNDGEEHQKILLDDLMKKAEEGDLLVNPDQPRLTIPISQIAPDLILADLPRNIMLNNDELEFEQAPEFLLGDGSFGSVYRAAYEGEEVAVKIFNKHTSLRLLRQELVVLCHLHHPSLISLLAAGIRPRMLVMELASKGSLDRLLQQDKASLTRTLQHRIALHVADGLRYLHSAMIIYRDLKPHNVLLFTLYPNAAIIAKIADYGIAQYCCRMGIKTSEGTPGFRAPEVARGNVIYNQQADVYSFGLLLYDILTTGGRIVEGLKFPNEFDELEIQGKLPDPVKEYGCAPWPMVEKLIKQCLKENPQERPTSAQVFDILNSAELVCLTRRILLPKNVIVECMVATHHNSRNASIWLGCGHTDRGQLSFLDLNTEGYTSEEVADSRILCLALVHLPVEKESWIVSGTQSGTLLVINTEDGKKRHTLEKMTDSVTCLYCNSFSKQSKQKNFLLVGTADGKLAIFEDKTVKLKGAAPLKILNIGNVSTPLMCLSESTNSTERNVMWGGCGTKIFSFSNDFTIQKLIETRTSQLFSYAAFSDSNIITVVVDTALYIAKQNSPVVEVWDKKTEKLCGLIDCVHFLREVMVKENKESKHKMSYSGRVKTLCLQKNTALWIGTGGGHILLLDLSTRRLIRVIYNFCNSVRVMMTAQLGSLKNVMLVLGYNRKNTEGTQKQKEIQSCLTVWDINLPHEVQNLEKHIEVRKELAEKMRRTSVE
Chain of Serine/threonine-protein kinase pim-2 (Homo sapiens) (Q9P1W9 whole entry, looked up): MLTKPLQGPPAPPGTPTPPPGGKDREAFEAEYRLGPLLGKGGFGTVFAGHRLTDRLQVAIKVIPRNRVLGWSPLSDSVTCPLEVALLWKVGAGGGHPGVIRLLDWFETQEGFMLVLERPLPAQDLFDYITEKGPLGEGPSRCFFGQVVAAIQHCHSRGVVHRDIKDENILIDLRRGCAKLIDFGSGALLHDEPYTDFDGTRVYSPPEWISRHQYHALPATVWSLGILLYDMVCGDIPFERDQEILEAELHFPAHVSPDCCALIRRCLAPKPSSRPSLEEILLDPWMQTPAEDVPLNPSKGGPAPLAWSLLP

COc1cc(N2CCC(N3CCN(C)CC3)CC2)ccc1Nc1ncc(Cl)c(Nc2ccccc2S(=O)(=O)C(C)C)n1 [TAE-684]
Activity [1]: 113% | Activity [2]: 33% | Activity [3]: 79% | Activity [4]: 106% | Activity [5]: 26% | Activity [6]: 66% | Activity [7]: 77% | Activity [8]: 104% | Activity [9]: 55% | Activity [10]: 44% | Activity [11]: 107% | Activity [12]: 109% | inhibition [13]: Dose-dependent effect | inhibition [14]: Active | inhibition [15]: Dose-dependent effect | AUClast [16]: 14430 ng·h/mL | Activity [17]: 18% | Activity [18]: 68% | Activity [19]: 102% | Activity [20]: 105% | Vd [21]: 14.5 L/kg | inhibition [22]: Active | inhibition [23]: Active | Activity [24]: 38% | Activity [25]: 5% | Activity [26]: 38% | Activity [27]: 90% | Activity [28]: 92% | Activity [29]: 75% | Activity [30]: 109% | Activity [31]: 102% | Activity [32]: 88%

Source: ChEMBL document CHEMBL2010643 (Bioorg Med Chem Lett, 2012)
